Compound activity: PubChem, Sanford-Burnham Center for Chemical Genomics
APJ agonist: agonists of human apelin receptor APJ, primary screen, CHO-K1 cells, PathHunter beta-arrestin, luminescence; P35414; activation, % at 20 µM; 330,000 tested, 0.11% active; 0% DMSO wells, 100% apelin;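 active = activation more than six SD over the plate average, tested at 20 µM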;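 also: 0% = DMSO alone and 100% = apelin-13 at 10 nM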
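assay system = CHO-K1 APJ beta-arrestin complementation cell line | input = cell density 1000 per well | dosing = compound 20 µM once, DMSO 1% | timing = compound 90 min 25 °C, reagent 1 h | measured by = luminescence from split beta-galactosidase complementation, Galacton Star/Emerald II substrate | read-out basis = APJ agonist activity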
EBI2 block: EBI2 receptor antagonists, beta-arrestin recruitment, primary screen, cell-based, luminescence, 7a,25-OHC stimulation, uHTS | 7a,25-OHC stimulated | G-protein coupled receptor 183 (Homo sapiens), P32249 | inhibition, % at 5 µM | 360,000 tested, 0.81% active; in the data active = inhibition above about 38%;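 also: enzyme fragment complementation signal reports receptor beta-arrestin coupling in cells; 0% = agonist plus DMSO wells and 100% = wells without agonist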
Target sequence (P32249 whole entry, looked up, the tested form may be a part): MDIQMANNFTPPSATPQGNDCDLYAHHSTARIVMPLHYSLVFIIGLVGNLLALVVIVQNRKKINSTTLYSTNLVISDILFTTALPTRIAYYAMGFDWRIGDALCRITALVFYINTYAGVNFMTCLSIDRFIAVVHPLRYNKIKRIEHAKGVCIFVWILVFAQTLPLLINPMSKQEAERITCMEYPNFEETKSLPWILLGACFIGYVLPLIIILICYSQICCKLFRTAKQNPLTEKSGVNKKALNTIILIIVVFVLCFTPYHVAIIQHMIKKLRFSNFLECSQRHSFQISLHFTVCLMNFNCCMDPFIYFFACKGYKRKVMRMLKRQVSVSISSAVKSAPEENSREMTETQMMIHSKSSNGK
CCR6 antagonist: CCR6 receptor antagonists, primary screen, cell-based, CHO-K1, luminescence, beta-arrestin, uHTS. C-C chemokine receptor type 6 (Homo sapiens), P51684. CHO-K1 CCR6 PathHunter beta-arrestin, CCL20-stimulated. inhibition, % at 20 µM. 340,000 tested, 0.49% active. AID 493098, 2011;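 active = compounds whose inhibition of the agonist-driven luminescence signal at 20 µM reaches about 50%, limit read from the data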;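 also: cells stimulated with CCL20 at 14 nM final; plate controls were DMSO with CCL20 for no effect and DMSO without agonist for full effect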
CXCR6 inh: CXCR6 receptor inhibitors, primary screen, cell-based, beta-arrestin, luminescence, CHO-K1 PathHunter, 1536-well | 360,000 tested, 0.36% active | C-X-C chemokine receptor type 6 (Homo sapiens), O00574 | inhibition, % at 20 µM; in the data active = inhibition above about 34%, passing the limit was not always enough;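 also: antagonist mode with CXCL16 agonist at 10 nM final; 0% = 10 nM CXCL16 with DMSO and 100% = unstimulated wells without agonist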
Target sequence (O00574 whole entry, looked up): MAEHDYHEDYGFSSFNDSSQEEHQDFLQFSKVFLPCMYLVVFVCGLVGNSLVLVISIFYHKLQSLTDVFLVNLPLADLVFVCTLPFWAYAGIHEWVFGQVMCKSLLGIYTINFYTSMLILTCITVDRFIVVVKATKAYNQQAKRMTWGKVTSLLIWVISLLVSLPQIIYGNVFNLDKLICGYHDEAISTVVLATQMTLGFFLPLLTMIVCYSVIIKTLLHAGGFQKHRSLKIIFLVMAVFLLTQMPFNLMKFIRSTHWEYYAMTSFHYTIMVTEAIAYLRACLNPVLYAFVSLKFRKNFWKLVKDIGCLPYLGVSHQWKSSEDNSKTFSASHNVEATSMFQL
APJ antagonist: antagonists of human apelin receptor APJ, primary screen, CHO-K1 cells, beta-arrestin complementation, luminescence. P35414. inhibition, % at 20 µM. 330,000 tested, 0.32% active. AID 2521, 2010;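 active = inhibition above about 40% at 20 µM, limit read from the data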;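 also: cells challenged with 10 nM apelin-13 agonist together with compound; plate controls were apelin-13 plus DMSO wells for no effect and DMSO wells lacking apelin-13 for full effect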
EBI2 conf: EBI2 antagonist hit retest, beta-arrestin, confirmation, cell-based, single concentration, luminescence, 7a,25-OHC stimulation; shares compounds with EBI2 block; 2,400 tested, 29% active; 7a,25-OHC antagonism; inhibition, % at 5 µM;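 active = inhibition of at least 50%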
EBI2 ag: EBI2 agonist activity of antagonist hits, confirmation, counter-screen for EBI2 antagonist project, cell-based, single concentration, agonist mode, luminescence | shares compounds with EBI2 block | EBI2-expressing cells, 60 min; 0% vehicle, 100% 7α,25-dihydroxycholesterol control | activation, % at 5 µM | 2,400 tested, under 10 active | AID 652000, 2013;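 active = activation of at least 50%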
bGal counter: E. coli beta-galactosidase enzyme inhibition, confirmation, counter-screen for EBI2 antagonist project, biochemical, luminescence, single concentration; shares compounds with EBI2 block; 2,400 tested, 1% active; purified beta-galactosidase, luminescent Galacton Star, 15 min; inhibition, % at 5 µM;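 active = replicate-average signal at least 3 plate SD below neutral wells, shown as high inhibition, flagging enzyme-inhibiting false positives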;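 also: 0% = DMSO wells with enzyme and 100% = wells lacking enzyme; higher means stronger loss of beta-gal luminescence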
Active calls of the source: *; nt = not tested or not shown. This is a sample that favours compounds with a hit; in the whole collection about 1.5% have one here.

SMILES	APJ agonist	EBI2 block	CCR6 antagonist	CXCR6 inh	APJ antagonist	EBI2 conf	EBI2 ag	bGal counter
Cc1cccc(C(=O)N2CCC(c3nc(-c4ccc(S(=O)(=O)N5CCOCC5)cc4)no3)CC2)c1	-3	79*	11	0	-8	54*	2	2
O=C(OCC(=O)N1CCCc2ccccc21)c1cnc(Cl)c(Cl)c1	2	43*	21	10	-15	39	0	5
CSc1ccccc1NC(=O)c1cc(-c2cccnc2)nc2ccc(Br)cc12	2	41*	4	8	5	16	-1	-7
Cc1ccc(NC(=O)c2cc([N+](=O)[O-])ccc2N2CCCC2)cc1	-3	16	29	5	22	nt	nt	nt
C(=N\N(c1ccccc1)c1ccccc1)/c1ccc(N2CCOCC2)s1	-6	56*	14	4	1	20	2	4
O=C1NC(=Nc2ccccc2)S/C1=C\c1cccnc1	-5	45*	-2	-5	16	51*	-1	-6
COc1cc2cnc(-c3ccccc3)c(C(=O)c3ccc(F)cc3)c2cc1OC	0	9	14	0	5	nt	nt	nt
CC(C)N(C(=O)COC(=O)c1ccccc1C(=O)c1ccc(Cl)c([N+](=O)[O-])c1)C(C)C	-2	46*	27	20	6	38	0	8
COC(=O)C[C@H]1C[C@H]2c3cc(NS(=O)(=O)c4ccc(OC)cc4)ccc3O[C@H]2[C@H](CO)O1	nt	-8	nt	-4	nt	nt	nt	nt
Brc1ccccc1OCCOc1cccc2cccnc12	-2	18	15	3	-13	nt	nt	nt
C=CCC[C@@H](Cc1ccc(F)cc1)C(=O)OC[C@@H](NC(=O)[C@@H](CC=C)CC(=O)N(CCO)Cc1ccccc1)c1ccccc1	-3	12	22	29	23	nt	nt	nt
Cc1ccc(-n2nnnc2CCl)cc1	nt	-5	-5	-2	nt	nt	nt	nt
COc1ccc(-c2ccc(C(=O)Nc3ccc(Cl)cc3)c3occc23)c(C)c1	nt	24	nt	2	nt	nt	nt	nt
CCO[C@H]1OC(C(=O)N2CCN(Cc3ccc4c(c3)OCO4)CC2)=C[C@@H](c2ccc3c(c2)OCO3)[C@@H]1CCCO	8	16	15	-1	-3	nt	nt	nt
CCCCC[C@@H](C)N1C[C@@H](COCc2ccccc2)Oc2cc(N3CC[C@H](O)C3)ccc2S1(=O)=O	nt	53*	nt	3	nt	18	-2	-14
Cc1cc(C(=O)N/N=C/c2cccc([N+](=O)[O-])c2O)n[nH]1	-9	-11	24	30	23	nt	nt	nt
C[C@@H]1CN([C@H](C)CO)C(=O)CCCn2nncc2CO[C@H]1CN(C)S(=O)(=O)c1ccc(C#N)cc1	nt	-2	nt	9	nt	nt	nt	nt
C=CCC1(CC=C)CCCN1C(=O)C1CCC(=O)N(CCc2ccc(Cl)cc2)C1 (stereo not drawn)	-7	79*	5	1	9	41	-2	-6
CN1CCN(NC(=O)/C=C/c2ccc(Br)cc2)CC1	5	78*	2	2	6	48	-1	-9
Cc1ccc(NC(=O)c2cc(N3C(=O)CCC3=O)ccc2N2CCOCC2)cc1	-1	-3	13	3	-4	nt	nt	nt
O=[N+]([O-])c1ccc(NN=CC2CCCCCC2)c([N+](=O)[O-])c1	nt	-5	nt	-10	nt	nt	nt	nt
CCN(c1ccccc1)S(=O)(=O)c1ccc2[nH]c(=O)c(=O)[nH]c2c1	0	-9	2	7	9	nt	nt	nt
Cc1ccc(Nc2nc(-c3cccnc3)cs2)cc1C	1	49*	8	-4	-29	56*	2	2
C#Cc1cccc(Nc2nc(NCc3ccccc3)nc3ccsc23)c1	nt	-4	nt	-15	nt	nt	nt	nt
C[C@H]1CN([C@@H](C)CO)C(=O)CCCn2nncc2CO[C@H]1CN(C)S(=O)(=O)c1ccc(Oc2ccccc2)nc1	nt	-3	nt	-4	nt	nt	nt	nt
SMILES	APJ agonist	EBI2 block	CCR6 antagonist	CXCR6 inh	APJ antagonist	EBI2 conf	EBI2 ag	bGal counter
O=C(CSc1nc(Nc2ccccc2)nc(N2CCOCC2)n1)Nc1ccc(Br)cc1F	9	46*	-4	-1	-23	-2	-1	-12
CC(C)(C)Nc1ncnc2sc(-c3ccccc3)cc12	4	73*	2	-16	-9	40	5	9
Cc1sc(/C=C2\C(=O)ON=C2c2ccccc2)cc1Br	-3	nt	nt	nt	2	nt	nt	nt
Cc1cccc(N2CCN(C(=O)c3ccc4[nH]c(C)c(C)c4c3)CC2)c1C	-1	69*	-20	-3	-2	51*	0	-6
CC(=O)OCC1OC(n2cc(F)c(=O)[nH]c2=O)C(OC(C)=O)C1OC(C)=O (stereo not drawn)	-4	-11	14	-5	6	nt	nt	nt
Cc1ccc(C(=O)N2CCC(C(=O)c3ccc(F)cc3)CC2)cc1	nt	52*	2	0	nt	50*	1	1
CCOc1ccc(S(=O)(=O)N(C)c2ccc(OCC(=O)NCc3ccc(C(=O)OC)cc3)cc2)cc1	-2	-5	17	1	14	nt	nt	nt
O=C(Cc1ccccc1)N1CCC(c2ccccc2)C1 (stereo not drawn)	1	2	0	10	1	nt	nt	nt
Cc1ccc(C2=NNC(=O)C(c3ccc(Cl)cc3)C2)cc1 (stereo not drawn)	0	53*	18	4	-11	40	0	9
Cc1ccc(CNC(=S)N2CCOCC2)cc1	-2	-10	-3	-10	13	nt	nt	nt
COC(=O)C[C@H]1C=C[C@@H](NC(=O)Nc2c(C)noc2C)[C@@H](CO)O1	nt	3	nt	nt	nt	nt	nt	nt
CCN1CCN(C(=O)/C=C/c2ccc(OC)cc2)CC1	2	88*	5	-1	3	74*	2	7
